Assay outcomes: PubChem BioAssay, The Scripps Research Institute Molecular Screening Center
Shown is part of a subset that was picked to be rich in hits.
RORa inhibitor: inhibitors of human nuclear receptor RORA. AID 561. CHO-K1 Gal4-RORA LBD luciferase reporter, luminescence. hit rate 0.43% among 65,000. P35398. inhibition, % at 10 µM;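 active = inhibition above the mean of all tested compounds plus 3 SD, cut at about 52% in these data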;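 note: 0% = RORA-transfected cells with DMSO and 100% = mock-transfected cells lacking RORA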
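Test system: CHO-K1 cells with Gal4-hRORA LBD fusion and pG5-luc reporter | Timing: 20 h compound treatment, 37 °C | Detection: Luminescence from basal luciferase reporter expression | Read-out basis: % inhibition of basal luciferase versus +RORA/-RORA DMSO controls | Repeats: One measurement per compound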
* hit, by the source's call.

SMILES | RORa inhibitor
CC(C)(C)c1ccc(OCc2nc(-c3ccccn3)no2)c(Br)c1 | -67.1
Clc1ccc(OCc2nc(-c3ccncc3)no2)c(Br)c1 | -58.9
COc1ccc2nc(N3CCCCC3)c(C#N)cc2c1 | -30.7
Brc1ccc(-c2nc(-c3ccccc3)no2)o1 | -68.4
COc1nc(N(C#N)CC(N)=O)nc(N2CCCC2)n1 | -0.2
Cc1sc2nc3n(c(=O)c2c1C)Cc1ccccc1-3 | -73.2
c1ccc(CCCc2nc(-c3ccccn3)no2)cc1 | -50.3
Cc1cc(NC(=O)CCCOc2ccc(Cl)cc2Cl)no1 | 5.6
O=C1c2ccccc2C(=O)C1c1ccc2ccccc2n1 | 70.0*
CCOC(=O)c1c(N)sc(C(=O)Nc2ccc3c(c2)OCO3)c1C | 53.9*
COc1ccc(Nc2nccc3c2nnn3C)cc1 | -52.7
CC(=O)Nc1ccc(SCC(=O)c2cc(C)n(Cc3cccs3)c2C)cc1 | 67.0*
CC(=NC1CCCCC1)C1=C(O)c2ccccc2C1=O | -88.1
O=C1C(=O)N(CCCn2ccnc2)C(c2cccnc2)/C1=C(/O)c1ccccc1 (stereo not drawn) | -10.3
O=C(Nc1nnc(CCc2ccccc2)s1)c1ccco1 | -53.5
Nc1nc(-c2ccccc2)cc(-c2ccccc2O)n1 | -49.2
Cc1ccnc(NC(=O)CCCOc2cc(=O)n(C)c3ccccc23)c1 | 56.7*
CC1Cc2ccccc2N1C(=O)CSc1nnc(-c2ccc(S(=O)(=O)N3CCCC3)cc2)o1 (stereo not drawn) | 0.4
COc1ccc(N2CCN(C(=O)C3CCC(Cn4c(=S)[nH]c5ccccc5c4=O)CC3)CC2)cc1 (stereo not drawn) | -18.0
O=C(Nc1ccc(N2CCOCC2)c(Cl)c1)c1ncn[nH]1 | -7.6
Cn1c(=O)[nH]c(=O)c2c1nc(Sc1nc3ccccc3s1)n2Cc1ccccc1 | -4.1
O=C(COc1ccc(Cl)cc1)NCc1nnc(SCC(=O)NCCc2ccccc2)o1 | 9.9
Cc1ccc(NC(=O)Cn2nc(C)c3ccccc3c2=O)cc1F | 6.6
Clc1ccc(OCc2nnc(-c3ccccc3Br)o2)c(Cl)c1 | -90.4
Clc1cc(Cl)c(OCc2nc(-c3ccccn3)no2)cc1Cl | -52.2
SMILES | RORa inhibitor
Cc1ccc(-c2nc(-c3ccccn3)no2)cc1Cl | 80.7*
COc1ccc(-n2ncc3c(N4CCCCC4)ncnc32)cc1 | 87.1*
COc1ccc(NS(=O)(=O)c2cc(C(=O)O)ccc2C)cc1 | -3.7
CC(=O)Nc1cnc2ccccc2n1 | 5.6
O=C(c1n[nH]c2ccccc12)N1CCN(S(=O)(=O)c2ccc3ccccc3c2)CC1 | 4.6
CC(C)OCCCNC(=O)C1CCC(=O)N1C(C)C (stereo not drawn) | 16.5
COc1ccc(-n2nc3cc(C)c(N)c(Br)c3n2)cc1 | -49.7
Cc1ccc(NC(=O)Cc2nn(C)c(=O)c3ccccc23)cc1F | 76.0*
O=C(NCc1ccc(F)cc1)c1cc2n(n1)C(C(F)(F)F)CC(C1CC1)N2 (stereo not drawn) | -63.9
c1ccc(-c2cnnc(N3CCCCC3)n2)cc1 | -58.0
CCC(=O)Nc1cccc(-c2nnc(SCC(=O)c3ccccc3)n2C)c1 | -61.0
CC(=O)Nc1nonc1-c1ccccc1 | -27.0
O=C(Nc1cnc2sc3c(n2c1=O)CCCC3)c1ccc(F)cc1 | -40.2
O=C(Nc1ccc2c(c1)OCO2)Oc1ccccc1 | -8.5
OC(CCN1CCOCC1)(c1ccc(Cl)cc1)C1CCCCC1 (stereo not drawn) | 7.1
Cc1cnc(-c2nnc(N(C)C(=O)c3cnccn3)s2)cn1 | -17.5
O=C(NCCc1ccc(Cl)cc1)C1CCC(=O)N1C1CCCC1 (stereo not drawn) | -7.6
CS(=O)c1nc(-c2ccc(Br)cc2)cc(-c2ccccc2)c1C#N (stereo not drawn) | 57.5*
Cc1csc(=N)n1-c1ccc(Cl)cc1 | -24.5
Cc1ccc(-c2nc(Nc3ccccc3)n[nH]2)cc1 | -63.1
CCN(C(=O)c1ccc(C(C)(C)C)cc1)c1nnc(Cn2nnc3ccccc32)s1 | 66.2*
CCOC(=O)C1=C2N(C)c3ccccc3N2CCC1=O | 1.8
COc1ccc(OCc2cccc(C(=O)O)c2)cc1 | 94.1*
CCOC(=O)NC(Nc1nc2ccccc2s1)(C(=O)OCC)C(F)(F)F (stereo not drawn) | -24.7
COc1ccc(S(=O)(=O)N(CC(=O)N2CCN(C)CC2)c2ccc(C)cc2)cc1OC | 1.5
SMILES | RORa inhibitor
c1ccc(Nc2cc(Nc3ccccc3)[nH]n2)cc1 | -9.4
CSCCC(NC=C1C(=O)OC(C)(C)OC1=O)C(=O)O (stereo not drawn) | 9.2
COC(=O)c1nnn(CC(=O)Nc2cccc(Cl)c2)c1C(=O)OC | 3.7
O=C(O)c1cccc(S(=O)(=O)N2CCOCC2)c1 | 21.7
CC1CC(C)CN(c2ncnc3c2cnn3-c2ccc(Cl)cc2)C1 (stereo not drawn) | -54.1
O=C(O)CCCCCN1C(=O)CSC1=S | 58.7*
CCOc1ccc(S(=O)(=O)N2CCN(Cc3ccccc3)CC2)c2cccnc12 | 2.6
O=C(c1ccco1)N1CCN(c2ccc(Cl)cc2)CC1 | -98.2
Cc1ccc(-c2cn3nc(C)c(C)nc3n2)cc1 | 74.5*
